Assay results: ChEMBL document CHEMBL2203281, “Microwave assisted synthesis and anti-influenza virus activity of 1-adamantyl substituted N-(1-thia-4-azaspiro[4.5]decan-4-yl)carboxamide derivatives” (Bioorg Med Chem, 2012)

Columns and labels:
Influenza A virus [1] = assay: Antiviral activity against Influenza A virus (A/X-31(H3N2)) infected in MDCK cells assessed as virus-induced cytopathic effect after 3 days by microscopic analysis; assay type: functional, organism-based; conditions: 72 h
Outline: (§1)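 Multicycle CPE reduction assay in 96-well MDCK cells. Cells got serial compound dilutions together with influenza virus at multiplicity of infection 0.0004 PFU per cell, then 72 h at 35 °C. CPE was read by microscopic scoring and then by MTS cell viability.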

Influenza B virus [2] = assay: Antiviral activity against Influenza B virus (B/HK/5/72) infected in MDCK cells assessed as virus-induced cytopathic effect after 3 days by microscopic analysis; assay type: functional, cell-based; conditions: B/Hong Kong/05/1972, MDCK, 72 h; outline: as §1
Influenza A virus [3] = assay: Antiviral activity against Influenza A virus (A/PR/8/34(H1N1)) infected in MDCK cells assessed as virus-induced cytopathic effect after 3 days by microscopic analysis; assay type: functional, organism-based, A/Puerto Rico/8/1934(H1N1); outline: as §1
Influenza A virus [4] = assay: Antiviral activity against Influenza A virus (A/X-31(H3N2)) infected in MDCK cells assessed as virus-induced cytopathic effect after 3 days by MTS assay; assay type: functional, organism-based; outline: as §1
[5] = Cytotoxicity against dog MDCK cells assessed as cell viability by MTS assay; assay type: cell-based, Canis lupus familiaris
Influenza A virus [6] = assay: Antiviral activity against Influenza A virus (A/PR/8/34(H1N1)) infected in MDCK cells assessed as virus-induced cytopathic effect after 3 days by MTS assay; assay type: functional, organism-based, A/Puerto Rico/8/1934(H1N1); outline: as §1
Influenza B virus [7] = assay: Antiviral activity against Influenza B virus (B/HK/5/72) infected in MDCK cells assessed as virus-induced cytopathic effect after 3 days by MTS assay; assay type: functional, cell-based; conditions: B/Hong Kong/05/1972, MDCK, 72 h; outline: as §1
[8] = Cytotoxicity against dog MDCK cells assessed as cell morphology alterations by microscopic analysis; assay type: cell-based, Canis lupus familiaris
Outline: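 MDCK cells were exposed to serial compound dilutions and kept 72 h at 35 °C alongside the antiviral plates. MCC is the lowest concentration causing a microscopically detectable change in cell morphology.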

Hemagglutinin = Hemagglutinin (Influenza A virus (strain A/X-31 H3N2), UniProt P03438); assay: Inhibition of hemagglutininin in Influenza A virus (A/X-31(H3N2)) infected in chicken red blood cells assessed as inhibition of hemolysis preincubated for 1 hr prior to addition of red blood cells measured at pH 5.0 by spectrophotometric analysis; assay type: cell-based
Outline: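 Influenza A/X-31 (H3N2) stock was preincubated with serial compound dilutions for 1 h at 37 °C. Chicken RBC were added for 10 min at 37 °C, then pelleted and resuspended in buffer holding the same compound level. pH was lowered to 5.0 for 25 min at 37 °C, then neutralised. Intact RBC were spun out and supernatant OD540 read. IC50 came from dose-response.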

[9] = Selectivity index, ratio of cytotoxic concentration for dog MDCK cells to EC50 for Influenza A virus (A/X-31(H3N2)); assay type: toxicity, cell-based; conditions: read-out: Ratio EC50
[10] = Influenza A virus, A/Puerto Rico/8/1934(H1N1), MDCK, 72 h

Sequence of Hemagglutinin (P03438 whole entry): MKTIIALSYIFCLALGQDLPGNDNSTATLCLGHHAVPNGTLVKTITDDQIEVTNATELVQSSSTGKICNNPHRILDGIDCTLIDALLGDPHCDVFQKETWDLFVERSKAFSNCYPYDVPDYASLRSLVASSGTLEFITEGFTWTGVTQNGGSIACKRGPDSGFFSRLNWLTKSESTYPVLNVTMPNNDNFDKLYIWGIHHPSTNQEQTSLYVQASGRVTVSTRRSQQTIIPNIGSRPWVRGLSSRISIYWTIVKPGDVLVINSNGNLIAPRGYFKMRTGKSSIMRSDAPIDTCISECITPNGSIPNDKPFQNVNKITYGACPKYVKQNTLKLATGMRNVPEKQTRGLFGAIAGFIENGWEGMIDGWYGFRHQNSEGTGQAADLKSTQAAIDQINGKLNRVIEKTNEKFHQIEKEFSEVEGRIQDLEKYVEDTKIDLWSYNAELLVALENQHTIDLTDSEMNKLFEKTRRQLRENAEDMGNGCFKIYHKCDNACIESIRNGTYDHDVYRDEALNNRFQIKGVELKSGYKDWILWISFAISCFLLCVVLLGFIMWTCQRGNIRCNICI

SMILES	EC50 (Influenza A virus [1]) [µM]	EC50 (Influenza B virus [2]) [µM]	EC50 (Influenza A virus [3]; [10]) [µM]	EC50 (Influenza A virus [4]; Influenza A virus, MDCK, 72 h) [µM]	CC50 [5] [µM]	EC50 (Influenza A virus [6]; [10]) [µM]	EC50 (Influenza B virus [7]) [µM]	MCC [8] [µM]	EC50 (Influenza A virus [3]; mdck) [µM]	EC50 (Influenza A virus [4]; mdck) [µM]	EC50 (Influenza A virus [6]; mdck) [µM]	IC50 (Hemagglutinin) [µM]	selectivity ratio [9]
O=C1CSC2(CCC(c3ccccc3)CC2)N1NC(=O)C12CC3CC(CC(C3)C1)C2 (stereo not drawn)	> 100	> 100	> 100	> 100	> 100	> 100	> 100	> 20	–	–	–	–	–
CCCC1CCC2(CC1)SC(C)C(=O)N2NC(=O)C12CC3CC(CC(C3)C1)C2 (stereo not drawn)	29	> 100	> 100	23	> 100	> 100	> 100	> 100	–	–	–	–	–
CC(N)C12CC3CC(CC(C3)C1)C2 (stereo not drawn) [RIMANTADINE]	45	> 500	2.7	40	218	2.5	> 500	–	–	–	–	–	–
CCCC1CCC2(CC1)SCC(=O)N2NC(=O)C12CC3CC(CC(C3)C1)C2 (stereo not drawn)	> 100	> 100	> 100	44	> 100	> 100	> 100	> 100	–	–	–	–	–
Cc1nc2sccn2c1C(=O)NN1C(=O)C(C)SC12CCC(C)CC2 (stereo not drawn)	6.8	> 100	> 100	9	> 100	> 100	> 100	> 100	–	–	–	–	–
CC1SC2(CCC(c3ccccc3)CC2)N(NC(=O)C23CC4CC(CC(C4)C2)C3)C1=O (stereo not drawn)	> 100	> 100	> 100	> 100	42	> 100	> 100	20	–	–	–	–	–
NC12CC3CC(CC(C3)C1)C2 [AMANTADINE]	224	> 500	58	208	> 500	75	> 500	> 500	–	–	–	–	–
CC1SC2(CCCCC2)N(NC(=O)C23CC4CC(CC(C4)C2)C3)C1=O (stereo not drawn)	> 100	> 100	> 100	> 100	> 100	> 100	> 100	> 100	–	–	–	–	–
CC(=O)N[C@H]1[C@H]([C@H](O)[C@H](O)CO)OC(C(=O)O)=C[C@@H]1NC(=N)N [ZANAMIVIR]	12	0.072	0.44	53	> 100	0.48	0.063	> 100	–	–	–	–	–
NC(=O)c1ncn([C@@H]2O[C@H](CO)[C@@H](O)[C@H]2O)n1 [RIBAVIRIN]	–	0.094	–	–	> 100	–	0.14	> 20	8.9	8.5	8.4	–	–
CC(C)(C)C1CCC2(CC1)SCC(=O)N2NC(=O)C12CC3CC(CC(C3)C1)C2 (stereo not drawn)	> 100	> 100	> 100	34	> 100	53	> 100	> 20	–	–	–	–	–
CC1SC2(CCC(C(C)(C)C)CC2)N(NC(=O)C23CC4CC(CC(C4)C2)C3)C1=O (stereo not drawn)	> 100	> 100	> 100	> 100	> 100	> 100	> 100	> 100	–	–	–	–	–
CC1CCC2(CC1)SCC(=O)N2NC(=O)C12CC3CC(CC(C3)C1)C2 (stereo not drawn)	> 100	> 100	> 100	> 100	> 100	> 100	> 100	> 100	–	–	–	–	–
CCC1CCC2(CC1)SC(C)C(=O)N2NC(=O)C12CC3CC(CC(C3)C1)C2 (stereo not drawn)	51	> 100	> 100	1.7	> 100	> 100	> 100	> 100	–	–	–	–	–
CC1CCC2(CC1)SC(C)C(=O)N2NC(=O)C12CC3CC(CC(C3)C1)C2 (stereo not drawn)	1.6	> 100	> 100	1.4	> 100	> 100	> 100	> 100	–	–	–	3.7	> 67
CCC1CCC2(CC1)SCC(=O)N2NC(=O)C12CC3CC(CC(C3)C1)C2 (stereo not drawn)	> 100	> 100	> 100	21	> 100	> 100	> 100	> 100	–	–	–	–	–
